Measurements reported in ChEMBL document CHEMBL1134521, “Characterization of melanocortin NDP-MSH agonist peptide fragments at the mouse central and peripheral melanocortin receptors” (J Med Chem, 2001).
Where a SMILES comes first, the peptide text is derived from it. [ ]: non-standard residue; d: D form.

Key:
Melanocortin receptor 5 [1] = target: T1, Melanocortin receptor 5 (Mus musculus, UniProt P41149); test: Functional activity at the mouse melanocortin 5 receptor
Summary of the method: (§1)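 HEK-293 cells stably expressing the mouse receptor (calcium phosphate transfection, G418 1 mg/mL), transfected with CRE/β-galactosidase reporter. Lysates read at OD405 with ONPG at 37 °C, normalized to protein and forskolin (10^-4 M) response. EC50 from curve fit, at least three independent experiments.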

Melanocortin receptor 4 = Melanocortin receptor 4 (Mus musculus, UniProt P56450); test: Functional activity at the mouse melanocortin 4 receptor; summary of the method: as §1
Sequence of Melanocortin receptor 4 (P56450 whole entry): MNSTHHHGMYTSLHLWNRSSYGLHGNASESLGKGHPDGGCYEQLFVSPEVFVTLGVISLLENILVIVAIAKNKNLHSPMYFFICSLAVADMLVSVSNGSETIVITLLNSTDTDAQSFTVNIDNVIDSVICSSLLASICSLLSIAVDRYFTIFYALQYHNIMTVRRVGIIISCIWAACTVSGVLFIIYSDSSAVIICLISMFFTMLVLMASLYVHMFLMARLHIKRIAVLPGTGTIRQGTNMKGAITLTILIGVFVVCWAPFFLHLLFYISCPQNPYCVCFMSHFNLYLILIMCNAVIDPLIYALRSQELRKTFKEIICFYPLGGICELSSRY

Melanocortin receptor 3 [2] = target: T2, Melanocortin receptor 3 (Mus musculus, UniProt P33033); test: Functional activity at the mouse melanocortin 3 receptor at 100 uM; Slight agonist
T2 sequence (P33033 whole entry): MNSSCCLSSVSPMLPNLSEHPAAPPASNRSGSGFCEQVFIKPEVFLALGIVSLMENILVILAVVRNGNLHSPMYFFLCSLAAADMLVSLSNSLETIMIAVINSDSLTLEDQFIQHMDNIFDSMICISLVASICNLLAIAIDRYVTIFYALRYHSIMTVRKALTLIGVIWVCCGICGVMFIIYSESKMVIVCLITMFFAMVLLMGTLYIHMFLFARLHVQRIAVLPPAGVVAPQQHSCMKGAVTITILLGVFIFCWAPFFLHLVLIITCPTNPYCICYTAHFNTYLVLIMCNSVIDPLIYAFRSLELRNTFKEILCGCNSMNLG

[3] = target: T3, Melanocyte-stimulating hormone receptor (Mus musculus, UniProt Q01727); test: Functional activity at the mouse melanocortin 1 receptor; summary of the method: as §1
T3 sequence (Q01727 whole entry): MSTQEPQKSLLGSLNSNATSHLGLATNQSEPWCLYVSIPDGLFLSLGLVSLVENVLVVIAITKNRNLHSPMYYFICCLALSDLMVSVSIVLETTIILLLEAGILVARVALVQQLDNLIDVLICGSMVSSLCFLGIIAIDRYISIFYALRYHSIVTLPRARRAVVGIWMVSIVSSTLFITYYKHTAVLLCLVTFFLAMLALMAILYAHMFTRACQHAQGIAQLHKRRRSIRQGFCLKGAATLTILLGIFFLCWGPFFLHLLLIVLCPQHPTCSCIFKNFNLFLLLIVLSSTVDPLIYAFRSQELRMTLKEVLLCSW

Melanocortin receptor 3 [4] = target: T2, Melanocortin receptor 3; test: Functional activity at the mouse melanocortin 3 receptor; summary of the method: as §1
[5] = target: T3, Melanocyte-stimulating hormone receptor; test: Functional activity at the mouse melanocortin 1 receptor at 100 uM; Slight agonist
Melanocortin receptor 5 [6] = target: T1, Melanocortin receptor 5; test: Functional activity at the mouse melanocortin 5 receptor at 100 uM; Slight agonist

T1 sequence (P41149 whole entry): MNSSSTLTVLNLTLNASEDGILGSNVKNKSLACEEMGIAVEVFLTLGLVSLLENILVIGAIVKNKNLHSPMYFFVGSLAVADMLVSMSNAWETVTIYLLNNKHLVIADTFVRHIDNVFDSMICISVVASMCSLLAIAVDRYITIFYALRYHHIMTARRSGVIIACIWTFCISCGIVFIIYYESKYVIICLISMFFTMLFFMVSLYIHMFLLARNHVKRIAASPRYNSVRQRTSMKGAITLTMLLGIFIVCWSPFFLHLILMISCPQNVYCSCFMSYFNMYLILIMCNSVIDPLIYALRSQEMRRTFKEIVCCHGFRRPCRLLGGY

Row | SMILES | EC50 (Melanocortin receptor 5 [1]) | EC50 (Melanocortin receptor 4) | EC50 (Melanocortin receptor 3 [2]) | EC50 [3] | EC50 (Melanocortin receptor 3 [4]) | EC50 [5] | EC50 (Melanocortin receptor 5 [6])
1 | CC(=O)N[C@H](Cc1ccccc1)C(=O)N[C@@H](CCCN=C(N)N)C(=O)N[C@@H](Cc1c[nH]c2ccccc12)C(N)=O (Ac-[dF]-Arg-Trp-NH2) | 1660 nM | 2320 nM | Partial agonist | 4540 nM |  |  | 
2 | CC(=O)N[C@@H](Cc1c[nH]cn1)C(=O)N[C@@H](Cc1ccccc1)C(=O)N[C@@H](CCCN=C(N)N)C(=O)N[C@H](Cc1c[nH]c2ccccc12)C(N)=O | 317 nM | 6620 nM |  |  |  |  | 
3 | CC(=O)N[C@@H](Cc1cnc[nH]1)C(=O)N[C@H](Cc1ccccc1)C(=O)N[C@@H](CCCNC(=N)N)C(=O)N[C@H](Cc1c[nH]c2ccccc12)C(N)=O | 61.3 nM | 154 nM |  |  |  |  | 
4 | CC(=O)N[C@@H](Cc1ccccc1)C(=O)N[C@@H](CCCNC(=N)N)C(=O)N[C@@H](Cc1c[nH]c2ccccc12)C(N)=O (Ac-Phe-Arg-Trp-NH2) |  | > 100000 nM |  | 5870 nM | > 100000 nM |  | 
5 | CCCC[C@H](NC(C)=O)C(=O)N[C@@H](CCC(=O)O)C(=O)N[C@@H](Cc1cnc[nH]1)C(=O)N[C@H](Cc1ccccc1)C(=O)N[C@@H](CCCNC(=N)N)C(=O)N[C@@H](Cc1c[nH]c2ccccc12)C(=O)NCC(=O)N[C@@H](CCCCN)C(=O)N1CCC[C@H]1C(=O)N[C@H](C(N)=O)C(C)C | 0.46 nM | 0.32 nM |  | 0.021 nM | 0.11 nM |  | 
6 | CCCC[C@H](NC(=O)[C@H](CO)NC(=O)[C@H](Cc1ccc(O)cc1)NC(=O)[C@H](CO)NC(C)=O)C(=O)N[C@@H](CCC(=O)O)C(=O)N[C@@H](Cc1cnc[nH]1)C(=O)N[C@H](Cc1ccccc1)C(=O)N[C@@H](CCCNC(=N)N)C(=O)N[C@@H](Cc1c[nH]c2ccccc12)C(N)=O | 0.53 nM | 0.78 nM |  | 0.036 nM | 0.29 nM |  | 
7 | CCCC[C@H](NC(=O)[C@H](CO)NC(=O)[C@H](Cc1ccc(O)cc1)NC(=O)[C@H](CO)NC(C)=O)C(=O)N[C@@H](CCC(=O)O)C(=O)N[C@@H](Cc1c[nH]cn1)C(=O)N[C@H](Cc1ccccc1)C(=O)N[C@@H](CCCN=C(N)N)C(=O)N[C@@H](Cc1c[nH]c2ccccc12)C(=O)NCC(=O)N[C@@H](CCCCN)C(N)=O | 0.46 nM | 0.44 nM |  | 0.018 nM | 0.16 nM |  | 
8 | CC(=O)N[C@H](Cc1ccccc1)C(=O)N[C@@H](CCCN=C(N)N)C(=O)N[C@H](Cc1c[nH]c2ccccc12)C(N)=O | 6880 nM | 11200 nM |  |  | > 100000 nM | Partial agonist | 
9 | CC(=O)N[C@@H](Cc1c[nH]cn1)C(=O)N[C@H](Cc1ccccc1)C(=O)N[C@@H](CCCN=C(N)N)C(=O)N[C@@H](Cc1c[nH]c2ccccc12)C(=O)NCC(=O)N[C@@H](CCCCN)C(=O)N1CCC[C@H]1C(=O)N[C@H](C(N)=O)C(C)C | 0.17 nM | 0.45 nM |  | 0.49 nM | 6.82 nM |  | 
10 | CC(=O)N[C@@H](CCC(=O)O)C(=O)N[C@@H](Cc1c[nH]cn1)C(=O)N[C@H](Cc1ccccc1)C(=O)N[C@@H](CCCN=C(N)N)C(=O)N[C@@H](Cc1c[nH]c2ccccc12)C(N)=O | 0.42 nM | 4.31 nM |  | 8.94 nM | 15.2 nM |  | 
11 | CC(=O)N[C@@H](Cc1ccccc1)C(=O)N[C@@H](CCCN=C(N)N)C(=O)N[C@@H](Cc1c[nH]c2ccccc12)C(N)=O (Ac-Phe-Arg-Trp-NH2) |  |  |  |  |  |  | Partial agonist
12 | CCCC[C@H](NC(C)=O)C(=O)N[C@@H](CCC(=O)O)C(=O)N[C@@H](Cc1c[nH]cn1)C(=O)N[C@H](Cc1ccccc1)C(=O)N[C@@H](CCCN=C(N)N)C(=O)N[C@@H](Cc1c[nH]c2ccccc12)C(=O)NCC(N)=O | 0.59 nM | 0.94 nM |  | 0.045 nM | 0.39 nM |  | 
13 | CCCC[C@H](NC(C)=O)C(=O)N[C@@H](CCC(=O)O)C(=O)N[C@@H](Cc1c[nH]cn1)C(=O)N[C@H](Cc1ccccc1)C(=O)N[C@@H](CCCN=C(N)N)C(=O)N[C@@H](Cc1c[nH]c2ccccc12)C(N)=O | 0.39 nM | 0.45 nM |  | 0.034 nM | 0.26 nM |  | 
14 | CC(=O)N[C@@H](Cc1cnc[nH]1)C(=O)N[C@H](Cc1ccccc1)C(=O)N[C@@H](CCCN=C(N)N)C(=O)N[C@@H](Cc1c[nH]c2ccccc12)C(N)=O | 3.46 nM | 10.2 nM |  |  |  |  | 
15 | CC(=O)N[C@@H](Cc1c[nH]cn1)C(=O)N[C@@H](Cc1ccccc1)C(=O)N[C@@H](CCCN=C(N)N)C(=O)N[C@@H](Cc1c[nH]c2ccccc12)C(N)=O | 103 nM | 2110 nM |  |  |  |  | 
